Residue numbers refer to the chain shown, from its start. Where two headings read alike, the source gives them in different places.
Experiments:
[1] = target: native olfactory CNG channels; conditions: cited from earlier work
[2] = target: T1, E340Q mutant bovine olfactory CNG channel (Bos taurus, UniProt Q03041, E340Q); experiment: Estimate from current variance versus mean amplitude of macroscopic currents; type: biochemical; conditions: estimated from variance/mean at various cGMP concentrations
T1 sequence (Q03041 1-663 E340Q): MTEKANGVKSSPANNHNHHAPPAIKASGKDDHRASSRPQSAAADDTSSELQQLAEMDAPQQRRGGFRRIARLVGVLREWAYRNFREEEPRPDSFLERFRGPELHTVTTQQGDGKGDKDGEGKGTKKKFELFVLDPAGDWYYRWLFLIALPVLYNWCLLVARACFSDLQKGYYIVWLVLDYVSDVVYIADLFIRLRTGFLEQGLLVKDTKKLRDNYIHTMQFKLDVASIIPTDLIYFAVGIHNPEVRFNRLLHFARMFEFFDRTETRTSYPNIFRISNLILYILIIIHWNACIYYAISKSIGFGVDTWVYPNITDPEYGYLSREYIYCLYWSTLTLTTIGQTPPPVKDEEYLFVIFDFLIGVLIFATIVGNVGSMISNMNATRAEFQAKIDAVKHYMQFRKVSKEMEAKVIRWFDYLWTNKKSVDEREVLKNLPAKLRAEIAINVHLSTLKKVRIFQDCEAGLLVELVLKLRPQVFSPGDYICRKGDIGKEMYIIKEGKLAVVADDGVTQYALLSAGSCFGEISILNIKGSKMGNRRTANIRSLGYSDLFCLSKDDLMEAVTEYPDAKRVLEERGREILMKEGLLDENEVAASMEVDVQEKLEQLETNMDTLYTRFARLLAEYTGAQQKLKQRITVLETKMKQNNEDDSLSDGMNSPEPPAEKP
Summary of the method: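 Single-channel amplitude not directly measurable. Assuming a single open state, current amplitude and maximal open probability were estimated from the relation between current variance and mean amplitude of macroscopic currents recorded at various cGMP concentrations, in patches from mRNA-injected Xenopus oocytes.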

[3] = target: T2, wild-type bovine olfactory CNG channel (α3 subunit) (Bos taurus, UniProt Q03041); type: biochemical; conditions: cGMP
T2 sequence (Q03041 1-663): T1 sequence (Q03041 1-663 E340Q) with Q340E

[4] = target: T1, E340Q mutant bovine olfactory CNG channel; type: biochemical
[5] = target: T3, E340G mutant bovine olfactory CNG channel (Bos taurus, UniProt Q03041, E340G); type: biochemical
T3 sequence (Q03041 1-663 E340G): T1 sequence (Q03041 1-663 E340Q) with Q340G

SMILES	Ki ([1]; read-out: K i for external Ca2+ blockage, frog, +80 mV, ref Dzeja et al. 1999)	Ki ([1]; read-out: K i for external Ca2+ blockage, frog, −70 mV, ref Dzeja et al. 1999)	maximal open probability [2]	P max (+80 mV) [3]	P max (−80 mV) [3]	L, equilibrium gating constant ([3]; allosteric model fit, mean ± SD)	n(−80 mV), Hill coefficient ([4]; cGMP)	I(−80 mV)/I(+80 mV) ([4]; cGMP-gated current)	EC50 ([4]; read-out: K 1/2, cGMP, +80 mV)	EC50 ([4]; read-out: K 1/2, cGMP, −80 mV)	EC50 ([4]; read-out: K 1/2,cG, −80 mV, single patch, Fig. 1 fit)	n cG ([4]; −80 mV, single patch, Fig. 1 fit)	P max (+80 mV) ([5]; cGMP)	P max (−80 mV) ([5]; cGMP)	L, equilibrium gating constant ([5]; cGMP, allosteric model fit, mean ± SD)	EC50 ([5]; read-out: K 1/2 (single-channel open probability), cGMP, −80 mV, average)	EC50 ([5]; read-out: K 1/2,cG, −80 mV, single patch, Fig. 2 fit)
[Ca+2] [Ca^2+]	~2 mM	0.265 mM	–	–	–	–	–	–	–	–	–	–	–	–	–	–	–
Nc1nc2c(ncn2[C@@H]2O[C@@H]3COP(=O)(O)O[C@H]3[C@H]2O)c(=O)[nH]1 [cGMP]	–	–	0.9	0.993 ± 0.004	0.996 ± 0.001	334 ± 82	2.7 ± 0.5	0.19 ± 0.06	4 ± 1.2 µM	5.6 ± 1.7 µM	4.8 µM	2.4	0.77 ± 0.08	0.79 ± 0.06	5.2 ± 1.3	14 ± 5 µM	11.6 µM

From publication PMC2233693 (The Journal of General Physiology, 2000)
